Assay results from ChEMBL document CHEMBL1135593, “Design and synthesis of a pro-drug of vinblastine targeted at treatment of prostate cancer with enhanced efficacy and reduced systemic toxicity” (J Med Chem, 2002).
Where a name gives a salt, the structure may show the parent alone.

Assays:
[1] = Percent PSA reduction after intraperitoneal injection of conjugate dose to nude mice bearing LNCaP tumor xenografts; format: functional, Mus musculus
Summary of the method: (§1)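 Nude mice bearing human prostate LNCaP (PSA-secreting) xenografts were given the conjugate intraperitoneally for 5 consecutive days and followed over six weeks. Serum PSA, tumor weight and body weight were measured at study end. Results are percent relative to vehicle-treated controls, with P values.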

[2] = test system: LNCaP; assay: In vitro concentration required to kill 50% of LNCaP human prostate cancer cell line; format: functional, cell-based
Summary of the method: (§2)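 Cell-kill assay in culture. LNCaP is a PSA-secreting human prostate cancer line. Colo320 is a PSA-nonsecreting human colorectal carcinoma line, used as the non-PSA control. EC50 is the compound dose that kills 50% of the tumor cells.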

[3] = test system: Mus musculus; assay: Intraperitoneal dose administered to non tumor bearing nude mice; format: functional
Summary of the method: (§3)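 Nontumor-bearing nude mice were dosed intraperitoneally once daily for 5 consecutive days. MTD is the maximum dose that could be given on this schedule without lethality. P values are reported.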

[4] = test system: LNCaP; assay: Percent tumor weight reduction after intraperitoneal injection of conjugate dose to nude mice bearing LNCaP tumor xenografts; format: functional, Mus musculus; summary of the method: as §1
[5] = test system: T47D; assay: In vitro concentration required to kill 50% of T47D human breast ductal carcinoma cell line; format: functional, cell-based
Summary of the method: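 T47D is a PSA-nonsecreting human breast ductal carcinoma line, used as a control for PSA-secreting LNCaP cells. Compounds were tested in cell culture. EC50 is the dose that kills 50% of the tumor cells.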

[6] = test system: COLO 320; assay: In vitro concentration required to kill 50% of COLO 320 human colorectal carcinoma cell line; format: functional, cell-based; summary of the method: as §2
[7] = test system: Mus musculus; assay: Maximum nonlethal drug dose administered intraperitoneally to non tumor bearing nude mice; format: functional; summary of the method: as §3
[8] = test system: PSA; assay: Time required for PSA to hydrolyze 50% compound at a molar ratio of 1:100; format: ADME; conditions: PSA (enzyme)
Summary of the method: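 Conjugate and purified human PSA were mixed at a 100:1 molar ratio (substrate:enzyme) in 50 mM Tris·HCl and 140 mM NaCl, pH 7.4. Samples were incubated at 37 °C for 0, 30, 60, 120, 180 or 240 min. T1/2 is the time to 50% cleavage.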

Row | Compound | Reduction [1] [%] | EC50 [2] [µM] | Dose [3] [µM/kg] | Weight reduction [4] [%] | EC50 [5] [µM] | EC50 [6] [µM] | MTD [7] [µM/kg] | half-life [8] [min]
1 | CC[C@]1(O)C[C@@H]2CN(CCc3c([nH]c4ccccc34)[C@@](C(=O)OC)(c3cc4c(cc3OC)N(C)C3C45CCN4CC=C[C@](CC)(C45)[C@@H](O)[C@]3(O)C(=O)OC)C2)C1 (some centres not stated) | 14 | 0.1 | 0.26 | 16 | 0.15 | 0.2 | 0.26 | –
2 | CC[C@]1(O)C[C@@H]2CN(CCc3c([nH]c4ccccc34)[C@@](C(=O)OC)(c3cc4c(cc3OC)N(C)C3C45CCN4CC=C[C@](CC)(C45)[C@@H](OC(=O)CN)[C@]3(O)C(=O)OC)C2)C1 (some centres not stated) | – | 0.3 | – | – | – | 1.8 | – | –
3 | CC[C@]1(O)C[C@@H]2CN(CCc3c([nH]c4ccccc34)[C@@](C(=O)OC)(c3cc4c(cc3OC)N(C)C3C45CCN4CC=C[C@](CC)(C45)[C@@H](OC(=O)[C@@H](N)CC(C)C)[C@]3(O)C(=O)OC)C2)C1 (some centres not stated) | – | 4 | – | – | – | 6 | – | –
4 | CC[C@]1(O)C[C@@H]2CN(CCc3c([nH]c4ccccc34)[C@@](C(=O)OC)(c3cc4c(cc3OC)N(C)C3C45CCN4CC=C[C@](CC)(C45)[C@@H](OC(=O)C4CCCN4)[C@]3(O)C(=O)OC)C2)C1.O=C(O)C(F)(F)F (some centres not stated) | 33 | 1 | 4.6 | 60 | 1.6 | 3 | 4.6 | –
5 | CC[C@]1(O)C[C@@H]2CN(CCc3c([nH]c4ccccc34)[C@@](C(=O)OC)(c3cc4c(cc3OC)N(C)C3C45CCN4CC=C[C@](CC)(C45)[C@@H](OC(=O)[C@H](CC(C)C)NC(=O)[C@H](CO)NC(=O)[C@H](CCC(N)=O)NC(=O)C(NC(=O)[C@H](CO)NC(=O)[C@H](CO)NC(=O)[C@H]4CC(O)CN4C(C)=O)C4CCCCC4)[C@]3(O)C(=O)OC)C2)C1.O=C(O)C(F)(F)F (some centres not stated) | – | 40 | – | – | – | 87 | – | 35
6 | CC[C@]1(O)C[C@@H]2CN(CCc3c([nH]c4ccccc34)[C@@](C(=O)OC)(c3cc4c(cc3OC)N(C)[C@H]3[C@@](O)(C(=O)OC)[C@H](OC(C)=O)[C@]5(CC)C=CCN6CC[C@]43[C@@H]65)C2)C1 [VINBLASTINE SULFATE] | – | 0.5 | – | – | – | – | – | –
